The subject of assay [1] is PPC-1. The assay can be described thus: Antiproliferative activity against human PPC1 cells after 96 hrs by sulforhodamine B assay. Format: functional, cell-based. As to conditions: PPC-1, 96 h.
A short description of assay [2]: Antiproliferative activity against human WM164 cells after 48 hrs by sulforhodamine B assay. The format is functional, cell-based. The following applies: WM164, 48 h. (In SRB staining, fixed cells bind dye roughly in proportion to their protein.)
For assay [3], the species on record is Bos taurus. The assay can be described thus: Inhibition of bovine brain tubulin polymerization after 15 mins by spectrophotometric analysis. Put shortly:
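Bovine brain tubulin (>97% pure, 0.4 mg per assay) mixed with compound at 5, 10 or 20 µM, with 5% DMSO as vehicle control. Buffer: 80 mM PIPES, 2.0 mM MgCl2, 0.5 mM EGTA, 1 mM GTP, pH 6.9. Polymerization followed at 37 °C as absorbance at 340 nm, read every minute for 15 min.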

For assay [4], the system named is LNCaP. The assay can be described thus: Antiproliferative activity against human LNCAP cells after 96 hrs by sulforhodamine B assay. Format: functional, cell-based.
The subject of assay [5] is DU-145. The assay can be described thus: Antiproliferative activity against human DU145 cells after 96 hrs by sulforhodamine B assay. As to conditions: DU-145, 96 h. Format: functional, cell-based.
Assay [6] relates to PC-3. The experiment in a line: Antiproliferative activity against human PC3 cells after 96 hrs by sulforhodamine B assay. The format is functional, cell-based. The following applies: PC-3, 96 h.
In assay [7] the test system is A-375. The experiment in a line: Antiproliferative activity against human A375 cells after 48 hrs by sulforhodamine B assay. Format: functional, cell-based. As to conditions: A-375, 48 h.
Assay [8] has as its system PC-3. The experiment in a line: Antiproliferative activity against human PC3 cells by sulforhodamine B assay. The format is functional, cell-based. The essentials:
(§1)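 Prostate cancer cells grown in RPMI 1640 with 10% FBS at 37 °C, 5% CO2. Cells (1000–5000/well, by growth rate) were exposed to a range of concentrations for 96 h, in three to five replicates. Growth was read by SRB: TCA fixation, 0.4% SRB stain, absorbance at 540 nm.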

Assay [9] has as its system DU-145. The experiment in a line: Antiproliferative activity against human paclitaxel-resistant DU145 cells by sulforhodamine B assay. Format: functional, cell-based. Put shortly:
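Prostate cancer cells grown in RPMI 1640 with 10% FBS at 37 °C, 5% CO2. Seeded at 1000–5000 cells/well depending on growth rate and exposed to a concentration series for 96 h, in three to five replicates. Cells fixed with 10% TCA and stained with 0.4% SRB, absorbance read at 540 nm.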

The subject of assay [10] is PC-3. The experiment in a line: Antiproliferative activity against human paclitaxel-resistant PC3 cells by sulforhodamine B assay. Format: functional, cell-based. Put shortly: as §1

Each structure is given as a SMILES string.

For the compound `COc1ccc2cc(C(=O)c3cc(OC)c(OC)c(OC)c3)[nH]c2c1`, the IC50 in [1], in assay [2], in [4], in [5], in assay [6] and in assay [7] was > 10 µM throughout. Besides, the inhibition entry in assay [3] is “Dose-dependent effect”.

Regarding `COc1cc(C(=O)c2cc3cc(F)ccc3[nH]2)cc(OC)c1OC`, the IC50 – broadly, the concentration at which inhibition is half-maximal – stood at 1 µM in assay [1]; 2.26 µM in assay [2]; 8.63 µM in assay [4]; 3.42 µM in assay [5]; 9.16 µM in assay [6]; 2.21 µM in [7]. Moreover, the inhibition result in [3] was “Dose-dependent effect”.

As for `COc1cc(C(O)(c2nc3ccccc3s2)c2nc3ccccc3s2)cc(OC)c1OC`, the IC50 in [1], in assay [2], in [4], in assay [5], in assay [6] and in assay [7] was > 10 µM each time. In addition, the inhibition entry in [3] was “Dose-dependent effect”.

For `COc1cc(C(=O)c2c[nH]c(-c3ccc4[nH]c(C(=O)c5cc(OC)c(OC)c(OC)c5)cc4c3)n2)cc(OC)c1OC`, the IC50 in [1] came out at 4.58 µM; in [2] it was 1.7 µM; in assay [4], 1.07 µM; in [5], 5.92 µM; in [6], 2.63 µM; in assay [7], 1.8 µM. The inhibition entry in [3] is “Dose-dependent effect”.

Regarding `COc1cc(C(=O)c2nc3ccccc3s2)cc(OC)c1OC`, the IC50 in assay [1], in assay [2], in [4], in assay [5], in [6] and in assay [7] was > 10 µM each time. In addition, the inhibition result in assay [3] was “Dose-dependent effect”.

For `COc1ccc2[nH]c(C(=O)c3cc(OC)c(OC)c(OC)c3)cc2c1`, the IC50 in assay [1] was 0.05 µM; in assay [2], 0.04 µM; in assay [4], 0.05 µM; in assay [5] it was 0.08 µM; in assay [6], 0.04 µM; in assay [7], 0.03 µM. For the same compound, in assay [3], the inhibition entry is “Dose-dependent effect”.

Regarding `COc1cc(C(=O)c2c[nH]c(-c3ccc(Cl)cc3)n2)cc(OC)c1O`, the half-maximal inhibitory concentration (IC50) in assay [1] was 0.58 µM; in assay [2] it was 0.5 µM; in assay [4], 0.55 µM; in assay [5], 1 µM; in assay [6] it was 0.3 µM; in [7], 0.68 µM. In addition, the inhibition result in assay [3] was “Dose-dependent effect”.

In the case of `CC(=O)O[C@H]1C(=O)[C@@]2(C)[C@H]([C@H](OC(=O)c3ccccc3)[C@]3(O)C[C@H](OC(=O)[C@H](O)[C@@H](NC(=O)c4ccccc4)c4ccccc4)C(C)=C1C3(C)C)[C@]1(OC(C)=O)CO[C@@H]1C[C@@H]2O` [PACLITAXEL], the IC50 was 0.00043 µM in assay [8], > 3 µM in [9] and 0.188 µM in [10].

With `COc1cc(C(=O)c2cc3ccc(F)cc3n2S(=O)(=O)c2ccccc2)cc(OC)c1OC`, the half-maximal inhibitory concentration (IC50) in [1], in assay [2], in [4], in [5], in assay [6] and in assay [7] was > 10 µM in each case. Also, the inhibition result in [3] was “Dose-dependent effect”.

For the compound `COc1cc(C(=O)c2nc3ccccc3o2)cc(OC)c1OC`, the IC50 in [1], in [2], in assay [4], in assay [5], in assay [6] and in assay [7] was > 10 µM throughout. The inhibition result in [3] is “Dose-dependent effect”.

As to `COc1cc(C(=O)c2cn(Cc3ccccc3)c(-c3ccc(C)cc3)n2)cc(OC)c1OC`, the IC50 was found to be 0.78 µM in assay [1]; 1.17 µM in assay [2]; 0.68 µM in [4]; 1.5 µM in [5]; 0.47 µM in [6]; 1.06 µM in assay [7]. Further, the inhibition entry in assay [3] is “Dose-dependent effect”.

For the compound `COc1cc(C(=O)c2cc3ccc(F)cc3[nH]2)cc(OC)c1OC`, the half-inhibitory concentration (IC50) in [1], in assay [2], in assay [4], in assay [5], in [6] and in assay [7] was > 10 µM in each case. In assay [3], the inhibition entry was “Dose-dependent effect”.

As to `COc1cc(C(=O)c2cc3ccc(F)cc3n2C)cc(OC)c1OC`, the IC50 was 8.3 µM in assay [1]; 7.5 µM in [2]; 1.05 µM in [4]; > 10 µM in assay [5]; > 10 µM in assay [6]; 5.87 µM in assay [7]. Moreover, the inhibition result in assay [3] is “Dose-dependent effect”.

`COc1cc(C(=O)c2c[nH]c(-c3ccc(C)cc3)n2)cc(OC)c1O`: the IC50 was 0.11 µM in assay [1]; 0.12 µM in assay [2]; 0.13 µM in assay [4]; 0.17 µM in assay [5]; 0.13 µM in assay [6]; 0.11 µM in assay [7]. Also, the inhibition result in [3] is “Dose-dependent effect”.

For the compound `COc1cc(C(=O)c2cc3ccc(Cl)cc3n2Cc2ccccc2)cc(OC)c1OC`, the IC50 in [1], in assay [2], in [4], in [5], in [6] and in [7] was > 10 µM throughout. Moreover, the inhibition entry in assay [3] was “Dose-dependent effect”.

In the case of `COc1ccc(-c2nc(C(=O)c3ccc(F)cc3)cn2C)cc1`, the IC50 in assay [1], in [2], in [4], in [5], in [6] and in assay [7] was > 10 µM each time. In assay [3], the inhibition entry was “Dose-dependent effect”.

Consider `COc1cc(C(=O)c2nc3ccccc3[nH]2)cc(OC)c1OC`, for which the IC50 in assay [1], in assay [2], in [4], in assay [5], in assay [6] and in [7] was > 10 µM throughout. Also, the inhibition entry in assay [3] is “Dose-dependent effect”.

With `COc1cc(C(=O)c2cc3ccc(C)cc3[nH]2)cc(OC)c1OC`, the IC50 in assay [1], in assay [2], in assay [4], in assay [5], in assay [6] and in assay [7] was > 10 µM throughout. Also, the inhibition entry in assay [3] is “Dose-dependent effect”.

Turning to `COc1cc(C(=O)c2cc3ccc(Cl)cc3[nH]2)cc(OC)c1OC`, the IC50 in assay [1], in assay [2], in assay [4], in assay [5], in assay [6] and in [7] was > 10 µM each time. Further, in [3], the inhibition result was “Dose-dependent effect”.

Take `COc1ccc2cc(C(=O)c3cc(OC)c(OC)c(OC)c3)n(S(=O)(=O)c3ccccc3)c2c1`: the IC50 in [1] was 1.05 µM; in assay [2], > 10 µM; in assay [4], > 10 µM; in assay [5], > 10 µM; in assay [6] it was 2.66 µM; in assay [7] it was 8.22 µM. The inhibition entry in assay [3] was “Dose-dependent effect”.

On to `COc1ccc(S(=O)(=O)n2cc(C(=O)c3ccc(F)cc3)nc2-c2ccc(N(C)C)cc2)cc1`, for which the IC50 amounted to 0.06 µM in [1]; 0.1 µM in assay [2]; 0.07 µM in assay [4]; 0.13 µM in assay [5]; 0.04 µM in assay [6]; 0.1 µM in [7]. In assay [3], the inhibition result was “Dose-dependent effect”.

`COc1cc(C(=O)c2cc3cc(Cl)ccc3[nH]2)cc(OC)c1OC`: the IC50 is > 10 µM in assay [1]; 2.16 µM in assay [2]; > 10 µM in assay [4]; > 10 µM in assay [5]; > 10 µM in assay [6]; 1.47 µM in assay [7]. Besides, the inhibition entry in assay [3] is “Dose-dependent effect”.

In the case of `COc1cc(C(=O)c2cc3ccc(Cl)cc3n2C)cc(OC)c1OC`, the IC50 in assay [1] was 4.33 µM; in assay [2], 8.08 µM; in assay [4], 1.04 µM; in [5] it was > 10 µM; in assay [6], 3.76 µM; in assay [7] it was 6.65 µM. Besides, the inhibition entry in [3] is “Dose-dependent effect”.
